In article PMC7079967 (Medicinal Chemistry Research, 2016):

Experiments:
Format in all cases: cell-based
[1] = system: murine leukemia cells (L1210); experiment: Antiproliferative; conditions: Mus musculus, L1210, 48 h, read-out: IC50 L1210
In short: (§1)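 Cells in growth medium proliferated with variable concentrations of test compound at 37 °C in a humidified CO2-controlled atmosphere. Incubation was 48 h for L1210 and 96 h for HeLa. Cell number was then counted with a Coulter counter. IC50 was the concentration inhibiting cell proliferation by 50 %.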

[2] = system: human cervix carcinoma cells (HeLa); experiment: Antiproliferative; conditions: 96 h, read-out: IC50 HeLa
In short: as §1

[3] = system: human T-lymphocyte cells (CEM); experiment: Antiproliferative; conditions: 72 h, read-out: IC50 CEM
In short: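 Human T-lymphocyte CEM cells, suspended in growth medium, were left to proliferate in microtiter wells with varying amounts of test compound at 37 °C in a humidified, CO2-controlled atmosphere. After 72 h, cells were counted with a Coulter counter. IC50 is the concentration that inhibits cell proliferation by 50 %.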

[4] = system: L1210, CEM and HeLa tumor cell lines; experiment: Cytostatic activity stated over the three tumor cell lines together
Parainfluenza-3 virus = experiment: Antiviral assay, virus-induced cytopathicity in Vero cells; conditions: read-out: IC50 Parainfluenza-3 virus
Reovirus-1 = experiment: as above; conditions: read-out: IC50 Reovirus-1
Sindbis virus = experiment: as above; conditions: read-out: IC50 Sindbis virus

Row | SMILES | IC50 [1] [µM] | IC50 [2] [µM] | IC50 [3] [µM] | cytostatic potential, fold lower than 6-mercaptopurine ([4]; compared with 6-mercaptopurine over L1210, CEM, HeLa) | IC50 ([4]; read-out: IC50, cytostatic activity against the three tumor cell lines) [µM] | IC50 (Parainfluenza-3 virus) [µM] | IC50 (Reovirus-1) [µM] | IC50 (Sindbis virus) [µM]
1 | O=C(CCCc1ccc2c(c1)CCCC2)NC(=O)N[C@@H]1O[C@H](CO)[C@@H](O)[C@H](O)[C@H]1O [Compound 7b, N-4-(5,6,7,8-Tetrahydronaphthalen-2-yl)butanoyl-N′-(β-D-glucopyranosyl)-urea] | > 250 | > 250 | > 250 | – | – | – | – | –
2 | Sc1ncnc2nc[nH]c12 [6-Mercaptopurine, reference compound] | 2.8 ± 1.1 | 1.1 ± 0.1 | 2.8 ± 1.3 | – | – | – | – | –
3 | CC(=O)OC[C@H]1O[C@@H](NC(=O)NC(=O)COc2ccc(-c3ccccc3)cc2)[C@H](OC(C)=O)[C@@H](OC(C)=O)[C@@H]1OC(C)=O [Compound 6c, N-2-(Biphenyl-4-yloxy)acetyl-N′-(2,3,4,6-tetra-O-acetyl-β-D-glucopyranosyl)-urea] | > 250 | > 250 | > 250 | – | – | – | – | –
4 | O=c1[nH]cc(F)c(=O)[nH]1 [5-Fluorouracil, reference compound] | 0.33 ± 0.17 | 0.54 ± 0.12 | 18 ± 5 | – | – | – | – | –
5 | CC(=O)OC[C@H]1O[C@@H](NC(=O)NC(=O)CCCc2ccc3c(c2)CCCC3)[C@H](OC(C)=O)[C@@H](OC(C)=O)[C@@H]1OC(C)=O [Compound 6b, N-4-(5,6,7,8-Tetrahydronaphthalen-2-yl)butanoyl-N′-(2,3,4,6-tetra-O-acetyl-β-D-glucopyranosyl)-urea] | 78 | 66 ± 12 | 38 ± 10 | – | – | – | – | –
6 | O=C(COc1ccc(-c2ccccc2)cc1)NC(=O)N[C@@H]1O[C@H](CO)[C@@H](O)[C@H](O)[C@H]1O [Compound 7c, N-2-(Biphenyl-4-yloxy)acetyl-N′-(β-D-glucopyranosyl)-urea] | 9 ± 5.9 | 19 ± 3 | 24 ± 1 | 5- to 15 fold | 9 to 24 | – | – | –
7 | NC(=O)c1ncn([C@@H]2O[C@H](CO)[C@@H](O)[C@H]2O)n1 [Ribavirin] | – | – | – | – | – | 250 | > 250 | > 250
